Screens: PubChem BioAssay, Johns Hopkins Ion Channel Center
KCNQ1 inh = inhibitors of human KCNQ1 potassium channel | P51787 | CHO-K1 KCNQ1, FluxOR thallium flux fluorescence; stronger effect = higher value | B-score at 10 µM | 310,000 compounds, 1.3% hits | AID 2642;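 active = compounds whose thallium flux B-score, printed positive for inhibition, exceeds three library SD while starting fluorescence stays within three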;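 note: channel opened by potassium depolarization with thallium stimulus after 20 min compound exposure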
Kir21 block = blocks the mouse Kir2.1 inward-rectifier potassium channel; P35561; HEK293-Kir2.1, FluxOR thallium flux fluorescence; stronger effect = lower value; B-score at 10 µM; 310,000 compounds, 0.85% hits; AID 1672;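 active = fluorescence ratio B-score at or below minus 3 SD of library scores, with starting-brightness B-score within 2 SD, cut at about -4.2 in these data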;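 note: channel flux triggered by added potassium and thallium sulfate stimulus; B-score of peak minus minimum fluorescence over baseline after thallium stimulus; more negative B-score means stronger Kir2.1 block with less thallium influx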
KCNK9 inh = human KCNK9 channel inhibition; HEK293 KCNK9, FluxOR thallium flux fluorescence; stronger effect = lower value; B-score at 10 µM; Q9NPC2; 310,000 compounds, 1.2% hits; AID 488922;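 active = ratio B-score over 3 SD below the library mean, with starting fluorescence within 5 SD of its mean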;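 note: negative B-score means less thallium flux so channel inhibition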
Target sequence (Q9NPC2 whole entry, looked up): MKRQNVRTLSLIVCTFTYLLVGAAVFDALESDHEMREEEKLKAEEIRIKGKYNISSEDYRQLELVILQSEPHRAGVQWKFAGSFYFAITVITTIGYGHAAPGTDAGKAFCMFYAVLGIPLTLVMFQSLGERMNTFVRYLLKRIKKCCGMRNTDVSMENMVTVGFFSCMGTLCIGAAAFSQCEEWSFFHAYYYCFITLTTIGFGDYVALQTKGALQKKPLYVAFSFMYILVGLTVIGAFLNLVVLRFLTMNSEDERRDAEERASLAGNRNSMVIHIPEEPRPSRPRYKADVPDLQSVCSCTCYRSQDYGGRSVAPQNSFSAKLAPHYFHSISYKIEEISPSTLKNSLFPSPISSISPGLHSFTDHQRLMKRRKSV
KCNQ1 act = human KCNQ1 channel potentiation or activation | B-score at 10 µM | 310,000 compounds, 0.35% hits | CHO-K1 KCNQ1, thallium flux FluxOR fluorescence; stronger effect = higher value;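 active = fluorescence ratio B-score, a plate-corrected score, at least three library SD, with initial intensity B-score within 5 SD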
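System: Stable KCNQ1 CHO-K1 line | Incubation: 90 min dye loading and 20 min compound exposure, both at room temperature | Measure: Ratio B score | Medium: Assay buffer for compound exposure, DMSO matched across wells | Compound dosing: Single-concentration screen | Probe or stimulus: K+/Tl+ depolarizing stimulus | Measured by: Kinetic FluxOR fluorescence, 10 s baseline plus 110 s post-stimulus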
KCNK3 block = human KCNK3 channel inhibition, primary screen; O14649; CHO-KCNK3 thallium flux, FluxOR fluorescence; stronger effect = lower value; 340,000 compounds, 0.84% hits; B-score at 10 µM;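 active = B-score under library mean minus 4 SD, starting fluorescence ratio at most library mean plus 5 SD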;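 note: more negative B-score means stronger inhibition of thallium flux through KCNK3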
hERG protect = hERG (human) protection from proarrhythmic block; Q12809; CHO-hERG, FluxOR thallium flux, dofetilide IC70 present; activation (rescue from dofetilide block), less the hit threshold, % at 10 µM; 310,000 compounds, 0.51% hits; AID 1511;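 active = activation above the mean of controls blocked by dofetilide plus 5 SD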;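 note: thallium influx through hERG after potassium depolarization seen as dye fluorescence rise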
KCNK9 inh conf = confirmation of human KCNK9 potassium channel inhibitors; HEK293 KCNK9 cells, FluxOR thallium flux fluorescence; 4,900 compounds, 43% hits; AID 492992; inhibition, % at 10 µM; shares compounds with KCNK9 inh;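 active = thallium signal inhibited by more than 5 SD of the compound-free buffer control wells, on both duplicate plates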;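 note: 0% = assay buffer control wells without compound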
Kir2-1 spec = selectivity of KCNK9 modulators against mouse Kir2.1; shares compounds with KCNK9 inh; Kir2.1 cells, FluxOR thallium flux fluorescence; inhibition, % at 10 µM; 4,900 compounds, 4% hits; AID 492993;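 active = thallium signal drop more than 5 SD beyond the mean of the no-compound control wells, seen in both duplicate plates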;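 note: signal is fluorescence rise after thallium addition divided by baseline fluorescence; plate controls were assay buffer only for no effect and full block by chlorpromazine control for full effect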
HEK293 Tl ctr = second counter-screen for KCNK9 modulators: effect in non-induced cells | shares compounds with KCNK9 inh | non-induced KCNK9-HEK293, FluxOR thallium flux | inhibition, % at 10 µM | 4,900 compounds, 40% hits | AID 492997;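 active = thallium signal drop beyond 5 SD of the untreated control mean, on both duplicate plates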;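 note: plate controls were buffer only IC0 wells for no effect and SID17386958 at its maximal inhibitory level for full effect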
* marks the source's active call; other numbers are inactive results; i = inactive; x = not tested or not shown. Only some compounds are listed: those with a hit (about 3.7% of all), similar ones and a draw of the others.

SMILES | KCNQ1 inh | Kir21 block | KCNK9 inh | KCNQ1 act | KCNK3 block | hERG protect | KCNK9 inh conf | Kir2-1 spec | HEK293 Tl ctr
CCc1ccc(NC(=O)CCCNC(=O)Cn2cnc3sc(C)c(C)c3c2=O)cc1 | i | 0.13 | i | i | i | -4.0 | x | x | x
Cc1cccc(N(C)C(=O)c2cnn(-c3ccccc3)c2C)c1 | i | -0.04 | i | i | i | -0.9 | x | x | x
Fc1ccc2c(c1)C1C=CCC1C(c1cc3c(cc1Br)OCO3)N2 (stereo not drawn) | i | 0.94 | -13.3* | i | i | -9.7 | 49.0%* | i | 48.0%*
C/C(CC(=O)Nc1ccc(Cl)c(C(F)(F)F)c1)=N\NC(N)=S | 7* | 0.58 | i | i | i | -14.8 | i | i | i
COc1ccc(OC)c(C(c2nnnn2C2CCCC2)N2CCN(c3ccc(F)cc3)CC2)c1 (stereo not drawn) | 6* | -0.79 | -14.6* | i | i | -1.7 | 51.5%* | i | 44.0%*
Cc1cc(Oc2ccc3ccccc3c2)nc(SCC(=O)c2ccccc2)n1 | i | -2.29 | -13.3* | i | i | -10.1 | 75.5%* | i | 38.5%*
COc1ccccc1N1CCN(/N=C/C=C\c2ccccc2[N+](=O)[O-])CC1 | i | 2.59 | i | i | i | -16.4 | i | i | i
Cc1cc2c(NC(=O)Nc3ccccc3)cccc2nn1 | i | 0.76 | i | i | i | -3.1 | x | x | x
O=C(CC(Nc1ccccc1)c1ccc(F)cc1)c1ccccc1 (stereo not drawn) | i | -5.52* | -9.72* | i | i | -14.0 | 60.0%* | i | 42.5%*
CC1CCN(C(=S)c2cn(Cc3ccc(F)cc3)c3ccccc23)CC1 | i | 0.07 | -11* | i | i | -4.8 | 44.0%* | i | 38.0%*
CCc1nc(N2CCN(CC(=O)NCC3CCCO3)CC2)c(C#N)c2c1COC(C)(C)C2 (stereo not drawn) | i | -0.55 | i | i | i | -8.4 | x | x | x
COc1cccc(NC(=O)C(Sc2nnc(Nc3ccccc3C)s2)c2ccccc2)c1 (stereo not drawn) | i | 0.44 | -9.09* | i | i | -6.8 | i | i | 38.5%*
Cc1ccc(C)c(Cn2nnc3c(=O)[nH]c(C4CCCN(C(=O)C5CCCCC5)C4)nc32)c1 (stereo not drawn) | i | 2.67 | -17.6* | i | i | -9.6 | 64.5%* | i | 25.0%*
Nc1cc(C(=O)OCC(=O)Nc2cccc(S(=O)(=O)N3CCOCC3)c2)ccc1Cl | x | x | x | x | i | x | x | x | x
CC1Cc2ccccc2N1C(=O)COC(=O)/C=C/c1ccc(F)cc1 (stereo not drawn) | x | x | x | x | i | x | x | x | x
Cc1ccc(OCCCNC2CCCC2)cc1 | i | 2.35 | i | i | i | -8.9 | x | x | x
CCOC(=O)COc1c(OC)cc(Cl)cc1C1Nc2ccccc2C(=O)N1c1ccc(F)cc1 (stereo not drawn) | i | 2.08 | -12.4* | i | i | -0.2 | 63.5%* | i | 41.0%*
O=C(Nc1ccc(S(=O)(=O)N2CCOCC2)cc1)c1ccc(Cl)c([N+](=O)[O-])c1 | x | x | x | x | i | x | x | x | x
COc1ccc(N2C(=O)/C(=C\c3ccco3)N=C2SCC(=O)NC(C)(C)C)cc1Cl | i | 0.05 | -9.11* | i | i | -6.0 | 44.0%* | i | 33.0%*
O=C(CN1CCCC1)Nc1ccccc1C(=O)c1ccccc1 | i | 0.05 | i | i | i | -12.4 | x | x | x
CC1CCN(C(=O)c2ccc3c(Cl)c4c(nc3c2)CCCC4)CC1 | i | 0.98 | i | i | i | -7.3 | i | i | i
